According to ChEMBL document CHEMBL1154615, “Hydroxamates: relationships between structure and plasma stability” (J Med Chem, 2009):

Assays:
[1] = Stability in potassium phosphate buffer at pH 7.4; assay type: physicochemical
[2] = (§1) Metabolic stability in Sprague-Dawley rat plasma at 10 uM by LC-MS/MS analysis; assay type: ADME, cell-free; conditions: Sprague-Dawley
Summary of the method: (§2)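 Pooled mixed-gender Sprague Dawley lithium-heparin rat plasma, 80 µL per time point in duplicate. Plasma is pre-incubated 5 min at 37 °C, then 30 min with 2 mM PMSF (final) where applied. Compound is added to 10 µM final in 1% DMSO. Quantified by LC-MSMS (MRM or SIM) against an internal standard with a per-compound calibration curve. Result is reported as t1/2.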

[3] = system: Plasma; assay: (§3) Metabolic stability in Sprague-Dawley rat plasma at 10 uM by LC-MS/MS analysis in presence of esterase inhibitor PMSF; assay type: ADME, cell-free; conditions: 10 µM; summary of the method: as §2
[4] = species on record: Homo sapiens; assay: Metabolic stability in human plasma by LC-MS/MS analysis
[5] = Stability in phosphate buffer saline at pH 7.4; assay type: physicochemical
[6] = Half life in po dosed rat; assay type: ADME, organism-based; conditions: in vivo
[7] = as §3; assay type: ADME, cell-free; conditions: Sprague-Dawley, with PMSF (esterase inhibitor); summary of the method: as §2
[8] = Half life in rat at 100 mg/kg, po; assay type: ADME, organism-based; parameters: dose 100 mg/kg, route oral; conditions: in vivo
[9] = Half life in rat at 100 mg/kg, iv; assay type: ADME, organism-based; parameters: dose 100 mg/kg, route intravenous; conditions: in vivo
[10] = system: Plasma; assay: as §1; assay type: ADME, cell-free; conditions: 10 µM; summary of the method: as §2

SMILES | Stability [1] | half-life at 10 µM [2] | also measured
CN(O)C(=O)C(Cc1ccccc1)C(=O)NCc1ccc(F)cc1 (centres undefined) | Stable | 0.5 h | –
O=C(CCc1ccccc1)NO | Stable | 1.5 h | –
O=C(NO)C(Cc1ccccc1)C(=O)NCc1ccc(F)cc1 (centres undefined) | Stable | 0.8 h | t1/2 [3]: 15 h; half-life [4]: > 24 h; half-life [5]: > 24 h
O=C(NO)c1ccc(C#CC2CC2)cc1 | Stable | 4 h | –
CC(C)(C(=O)NO)C(=O)NCc1ccc(F)cc1 | Stable | 19.9 h | –
CC(C(=O)NO)C(=O)NCc1ccc(F)cc1 (centres undefined) | Stable | 33 h | –
O=C(/C=C/c1ccccc1)NO | Stable | 6.2 h | –
O=C(Cc1ccccc1)NO [PHENYLACETOHYDROXAMIC ACID] | Stable | > 24 h | –
CC(=O)N1CCC(C(=O)NO)(S(=O)(=O)c2ccc(Oc3ccc(Cl)cc3)cc2)CC1 | – | – | half-life [6]: 0.86 h
O=C(NO)/C(=C\c1ccccc1)C(=O)NCc1ccc(F)cc1 | Stable | 22 h | half-life [4]: > 24 h; half-life [5]: > 24 h
CCOC(=O)[C@H](CCc1ccccc1)N[C@@H](C)C(=O)N1CCC[C@H]1C(=O)O | – | 0.05 h | half-life at 10 µM [7]: > 24 h
O=C(NO)C1(S(=O)(=O)c2ccc(Oc3ccc(Cl)cc3)cc2)CCN(C2CC2)CC1 | – | – | half-life [6]: 0.74 h
O=C(NO)C1(C(=O)NCc2ccc(F)cc2)CC1 | Stable | 22.3 h | –
CC(C)(C)OC(=O)N[C@H](Cc1ccccc1)C(=O)NO | Stable | < 1 h | –
CC(Cc1ccccc1)(C(=O)NO)C(=O)NCc1ccc(F)cc1 (centres undefined) | Stable | 3 h | –
O=C(NCc1ccc(F)cc1)c1cc2ccccc2n(O)c1=O | Stable | > 48 h | –
CC1(C)ON=C(C(Cc2ccccc2)C(=O)NCc2ccc(F)cc2)O1 (centres undefined) | Stable | 1 h | –
CC(C)Cc1ccc(CCC(=O)N(C)O)cc1 | – | – | half-life [8]: < 0.3 h

SMILES | Stability [1] | half-life at 10 µM [2] | also measured
CC(C)Cc1ccc(C(C)C(=O)N(C)O)cc1 (centres undefined) | – | – | half-life [8]: > 0.3 h
CC(C)Cc1ccc(C(=O)N(C)O)cc1 | – | – | half-life [8]: 0.3 h
O=C(NO)/C(=C/c1ccccc1)C(=O)NCc1ccc(F)cc1 | Stable | 4.1 h | half-life [4]: > 24 h; half-life [5]: > 24 h
CC(C)Cc1ccc(CC(=O)N(C)O)cc1 | – | – | half-life [8]: < 0.3 h
CC(C)Cc1ccc(/C=C/C(=O)N(C)O)cc1 | – | – | half-life [8]: < 0.3 h
O=C(CCCCCCC(=O)Nc1ccccc1)NO [VORINOSTAT] | – | 9.7 h | –
O=C(CCOc1ccccc1)NO | Stable | 1.4 h | –
O=C(Cc1ccc(F)cc1)NC(Cc1ccccc1)C(=O)NO (centres undefined) | Stable | 1.3 h | –
CN(O)C(=O)/C=C/c1ccc2ccccc2c1 | – | – | half-life [9]: 6 min
CN1CCC(C(=O)NO)(S(=O)(=O)c2ccc(Oc3ccc(Cl)cc3)cc2)CC1 | – | – | half-life [6]: 1.25 h
O=C(CC(=O)NCc1ccc(F)cc1)NO | Stable | 10.5 h | –
CCN1CCC(C(=O)NO)(S(=O)(=O)c2ccc(Oc3ccc(Cl)cc3)cc2)CC1 | – | – | half-life [6]: 1.19 h
O=C(NO)C1(S(=O)(=O)c2ccc(Oc3ccc(Cl)cc3)cc2)CCNCC1 | – | – | half-life [6]: 1.8 h
O=C(COc1ccccc1)NO | Stable | 3 h | –
O=C(NO)c1ccccc1 [BENZOHYDROXAMATE] | Stable | > 24 h | –
CC(C)Cc1ccc(C(C)C(=O)NO)cc1 (centres undefined) [IBUPROXAM] | – | – | half-life [8]: 0.3 h
O=C(CCCc1ccccc1)NO [PHENYLBUTYRYLHYDROXAMIC ACID] | Stable | – | t1/2 [10]: 2 h
